Experimental data as given in article PMC4160413 (Cancer cell, 2014).
Read-outs that look alike come from different tables or passages of the source.

What was measured:
MYCN and p-Histone H3 = experiment: Immunoblot screen of MYCN and p-H3 in Kelly cells; assay type: cell-based; conditions: 1 μM, 24 hr
Summary of the method: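 Kelly cells in RPMI with 10% FBS, given one of 32 compounds at 1 μM for 24 hr. Lysis in Cell Signaling buffer with 1% SDS, then sonication and boiling in LDS sample buffer. Immunoblots probed for MYCN, Histone H3, P-Histone H3 (S10), Aurora A and GAPDH. Bands quantified by densitometry and expressed as percent of untreated control.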

SK-N-BE(2) cells = experiment: Cell cycle by flow cytometry; assay type: cell-based
Summary of the method: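 SK-N-BE(2) cells in RPMI with 10% FBS, exposed to test compound for the stated time. EdU pulse before harvest: 2 hours per methods, 1 hr in the 6 hr, 1 μM experiment. Detection used the Click-iT EdU flow kit plus propidium iodide staining, read on a FACSCalibur. Gating was done in Cytobank.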

MYCN-Aurora A complex = target: T1, MYCN-Aurora A complex (Homo sapiens, UniProt O14965); experiment: MYCN immunoprecipitation; assay type: cell-based; conditions: for dissociation of the MYCN-Aurora A complex: IMR32 cells, 2 hr drug, MG-132 4 hr
T1 sequence (O14965 1-403): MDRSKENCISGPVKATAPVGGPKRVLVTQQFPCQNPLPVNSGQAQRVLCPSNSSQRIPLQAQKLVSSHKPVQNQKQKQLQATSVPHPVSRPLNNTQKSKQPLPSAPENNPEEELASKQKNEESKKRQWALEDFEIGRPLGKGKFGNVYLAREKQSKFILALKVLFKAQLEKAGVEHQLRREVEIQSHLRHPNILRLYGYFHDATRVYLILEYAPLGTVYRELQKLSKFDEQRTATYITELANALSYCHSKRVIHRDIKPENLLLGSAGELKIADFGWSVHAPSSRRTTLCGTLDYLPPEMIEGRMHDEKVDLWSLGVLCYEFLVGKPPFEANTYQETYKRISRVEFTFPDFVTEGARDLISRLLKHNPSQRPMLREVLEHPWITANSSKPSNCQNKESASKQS

[1] = same dose (20 mg/kg); ref Carol et al., 2011; cited from earlier work
[2] = tested on: panel 169 distinct tumor-derived cell lines; experiment: Screen of 169 tumor-derived cell lines; assay type: cell-based; conditions: for susceptibility of MYCN-amplified versus non-amplified cell lines: 93 lines with MYCN copy number
Aurora A = target: T2, Aurora A (Homo sapiens, UniProt O14965, T287D); experiment: In vitro kinase assay with purified Aurora A protein; assay type: biochemical; conditions: structure-activity comparison
T2 sequence (O14965 123-390 T287D): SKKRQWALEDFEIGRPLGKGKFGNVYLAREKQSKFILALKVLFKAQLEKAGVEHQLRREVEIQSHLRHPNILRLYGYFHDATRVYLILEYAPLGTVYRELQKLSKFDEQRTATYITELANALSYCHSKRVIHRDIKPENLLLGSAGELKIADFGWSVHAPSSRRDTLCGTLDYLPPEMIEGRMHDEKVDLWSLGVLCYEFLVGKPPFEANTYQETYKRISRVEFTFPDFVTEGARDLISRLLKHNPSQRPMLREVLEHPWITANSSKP

MYCN [3] = experiment: Immunoblot of MYCN protein in SK-N-BE; assay type: cell-based; conditions: SK-N-BE(2) cells, 1 μM, 24 hr
[4] = tested on: SK-N-BE(2) MYCN-amplified neuroblastoma cells; experiment: CyQUANT viability assay, 72 hr, SK-N-BE; assay type: cell-based; conditions: read-out: cellular EC50 at 72 hr
[5] = tested on: Kelly MYCN-amplified neuroblastoma cells; experiment: CyQUANT viability assay, 72 hr, Kelly; assay type: cell-based; conditions: read-out: cellular EC50 at 72 hr
[6] = Pharmacokinetic study in mice; assay type: in vivo
Summary of the method: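 Test compound formulated at 20 mg/ml in 7.5% DMSO / 92.5% PEG300 and given to mice. Compound levels determined by LC-MS/MS.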

[7] = tested on: MYCN-amplified SMS-KCN xenografts; experiment: MYCN-amplified SMS-KCN neuroblastoma xenograft; assay type: in vivo, mice; conditions: 60 mg/kg for 2 days
Summary of the method: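 NOD scid gamma mice received 10⁶ SMS-KCN cells in growth media with 50% Geltrex, implanted into the renal capsule. Tumors were palpable at 21 days post implantation. Mice were then dosed at 60 mg/kg for two days, and tumors were harvested and flash frozen. MYCN protein was measured by immunoblot and compared by two-tailed Student's t-test (mean ± SEM).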

[8] = tested on: MYCN-expressing SHH-subtype medulloblastoma allograft; experiment: SHH-subtype medulloblastoma subcutaneous allograft; assay type: in vivo, mice; conditions: 25 mg/kg twice per week
Summary of the method: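 Homozygous nu/nu mice carried flank subcutaneous allografts of SHH-subtype MYCN-expressing medulloblastoma (10⁶ cells per mouse). Dosing began at 25 mm³ tumor volume (~14 days): vehicle (5% DMSO in PEG300; n=6) or 25 mg/kg (formulated at 7.5 mg/ml; n=4), intraperitoneally twice weekly for up to three weeks. Endpoint was 2.0 cm maximum tumor length. Tumor burden compared by two-tailed t-test, survival by log-rank test.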

[9] = tested on: GFP- and MYCN-transduced SH-EP neuroblastoma cells; experiment: Viability of SHEP cells transduced with MYCN or GFP, 72 hr; assay type: cell-based; conditions: MYCN- vs GFP-transduced SH-EP
MYCN [10] = experiment: Immunoblot of MYCN in SHEP cells expressing MYCN WT or T58A/S62A; assay type: cell-based; conditions: 24 hr; for wild-type MYCN protein level: SHEP MYCN WT
[11] = CD532 1 μM 4 hr, MLN8237 0.1 μM 4 hr, JQ1 2 μM 24 hr

SMILES	Histone H3 phosphorylation (MYCN and p-Histone H3)	MYCN protein level (MYCN and p-Histone H3)	cell cycle effect (SK-N-BE(2) cells; 1 μM, 4 or 6 hr)	cell cycle effect (SK-N-BE(2) cells; [11])	dissociation of the MYCN-Aurora A complex (MYCN-Aurora A complex)	susceptibility of MYCN-amplified versus non-amplified cell lines [2]	cell-free potency against Aurora A relative to CD532 (Aurora A)	efficacy against MYCN (MYCN loss) relative to CD532 (MYCN [3])	wild-type MYCN protein level (MYCN [10])	further results
COc1cc(Nc2ncc3c(n2)-c2ccc(Cl)cc2C(c2c(F)cccc2OC)=NC3)ccc1C(=O)O [MLN8237]	blocked Histone H3 phosphorylation	very modest effects	G2/M arrest	accumulation of cells in G2 and M phase	only modestly disrupted	–	–	–	–	AUC0-24 [1]: 78.4 µM·h
Cc1sc2c(c1C)C(c1ccc(Cl)cc1)=N[C@@H](CC(=O)OC(C)(C)C)c1nnc(C)n1-2 [JQ1, reference compound]	–	–	–	downregulation of MYCN, blockade of S-phase entry, and accumulation of cells in G0/G1	–	significantly more susceptible	–	–	–	–
Cc1cc(Nc2cc(C3CCCC3)[nH]n2)nc(Nc2ccc(NC(=O)Nc3cccc(C(F)(F)F)c3)cc2)n1 [CD15]	–	–	–	–	–	–	maintained	maintained	–	–
O=C(Nc1ccc(Nc2nccc(Nc3cc(C4CCCC4)[nH]n3)n2)cc1)Nc1cccc(C(F)(F)F)c1 [CD532]	–	–	potent loss of S-phase entry	rapid and potent loss of S-phase	dose-dependent and complete dissociation	significantly more susceptible	–	–	dose-dependently decreased	EC50 [4]: 223 nM; EC50 [5]: 147 nM; serum half-life [6]: ~ 1.5 hr; AUC0-24 ([6]; 20 mg/kg): 27 µM·h; MYCN protein level in xenograft tumors [7]: decreased levels of MYCN protein; tolerability of dosing regimen [8]: without obvious short or long-term toxicity or weight loss; MYCN levels in tumors ([8]; intraperitoneal): substantially reduced MYCN levels; survival ([8]; intraperitoneal): extended survival; tumor burden ([8]; intraperitoneal): reduced tumor burden; MYCN-MAX binding (MYCN-Aurora A complex; specificity control): did not affect; EC50s in cell line panel ([2]; most cell lines): nanomolar range; effect of MYCN transduction on sensitivity [9]: conferred sensitivity; MYCN T58A/S62A protein degradation (MYCN [10]; SHEP MYCN T58A/S62A): less effective
O=C(Nc1ccccc1)Nc1ccc(Nc2nccc(Nc3cc(C4CCCC4)[nH]n3)n2)cc1 [CD25]	–	–	–	–	–	–	retained potency	less effective than CD532	–	–
Cc1cc(Nc2cc(N3CCN(C)CC3)nc(Sc3ccc(NC(=O)C4CC4)cc3)n2)[nH]n1 [VX-680]	blocked Histone H3 phosphorylation	very modest effects	G2/M arrest	–	–	–	–	–	little effect	–
